# Test results published in ChEMBL document CHEMBL1153140, “Piperidyl amides as novel, potent and orally active mGlu5 receptor antagonists with anxiolytic-like activity” (Bioorg Med Chem Lett, 2010).
# Activity calls are given as the source filed them. No cut-off for these calls is given here.
# Key:
# [1] = molecular target: T1, Metabotropic glutamate receptor 5 (Homo sapiens, UniProt P41594); experiment: Antagonist activity at human mGluR5 assessed as inhibition of glutamate-induced elevation of intracellular calcium concentration; format: functional, cell-based
# T1 sequence (P41594 whole entry): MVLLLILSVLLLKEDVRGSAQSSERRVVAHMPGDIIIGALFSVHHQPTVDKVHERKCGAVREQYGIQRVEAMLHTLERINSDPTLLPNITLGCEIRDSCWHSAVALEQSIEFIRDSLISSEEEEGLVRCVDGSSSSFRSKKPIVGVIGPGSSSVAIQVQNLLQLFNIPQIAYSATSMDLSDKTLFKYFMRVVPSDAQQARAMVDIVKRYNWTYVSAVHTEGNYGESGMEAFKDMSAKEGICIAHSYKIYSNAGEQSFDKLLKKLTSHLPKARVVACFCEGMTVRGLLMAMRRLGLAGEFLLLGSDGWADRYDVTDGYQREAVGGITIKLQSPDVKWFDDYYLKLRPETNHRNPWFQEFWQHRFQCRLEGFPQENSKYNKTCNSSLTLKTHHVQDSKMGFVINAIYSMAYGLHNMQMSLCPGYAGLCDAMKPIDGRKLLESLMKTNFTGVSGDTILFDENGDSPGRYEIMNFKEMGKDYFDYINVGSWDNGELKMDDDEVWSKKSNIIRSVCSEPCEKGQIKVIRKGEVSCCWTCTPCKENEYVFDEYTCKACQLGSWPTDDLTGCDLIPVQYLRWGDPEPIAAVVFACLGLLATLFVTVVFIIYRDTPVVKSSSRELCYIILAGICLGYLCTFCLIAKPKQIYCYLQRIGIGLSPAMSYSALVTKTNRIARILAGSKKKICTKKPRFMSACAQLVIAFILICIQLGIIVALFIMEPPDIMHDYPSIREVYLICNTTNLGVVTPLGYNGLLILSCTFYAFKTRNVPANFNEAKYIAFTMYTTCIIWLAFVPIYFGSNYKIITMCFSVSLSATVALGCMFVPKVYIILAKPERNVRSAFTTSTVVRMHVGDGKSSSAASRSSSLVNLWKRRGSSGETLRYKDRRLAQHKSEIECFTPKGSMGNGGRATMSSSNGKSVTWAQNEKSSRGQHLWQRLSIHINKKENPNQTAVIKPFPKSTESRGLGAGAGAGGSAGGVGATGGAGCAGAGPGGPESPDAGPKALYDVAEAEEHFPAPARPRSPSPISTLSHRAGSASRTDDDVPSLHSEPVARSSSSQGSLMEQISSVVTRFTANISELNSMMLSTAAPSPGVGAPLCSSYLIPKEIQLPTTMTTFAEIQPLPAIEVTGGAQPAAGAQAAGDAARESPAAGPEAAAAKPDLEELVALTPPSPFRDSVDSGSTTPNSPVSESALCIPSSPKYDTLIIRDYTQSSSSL
# [2] = molecular target: T1, Metabotropic glutamate receptor 5; experiment: Antagonist activity at human mGluR5 assessed as inhibition of quisqualate-induced intracellular inositol phosphate accumulation; format: functional, cell-based
# [3] = Aqueous solubility at pH 6.8; format: physicochemical
# How it was run: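 Solubility measured at pH 6.8 by a dissolution template potentiometric titration approach, expressed in mg/L.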
# [4] = Intrinsic clearance in human liver microsomes; format: ADME, Microsome
# [5] = Intrinsic clearance in rat liver microsomes; format: ADME, Microsome
# Rattus norvegicus [6] = experiment: Anxiolytic-like activity in water-deprived rat assessed as increase in electrical shock-stimulated lick at 3 mg/kg, po administered 1 hr before test by Vogel conflict test; format: functional, organism-based; set-up: dose 3 mg/kg
# Rattus norvegicus [7] = organism: Rattus norvegicus; experiment: Anxiolytic-like activity in rat assessed as reduction in electric foot shock-induced fear-potentiation startle; format: functional, organism-based
# How it was run: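 Rats fear-conditioned by 20 pairings of light (5 s) with footshock (0.5 mA, 0.5 s) on two successive days. On day 3, oral dosing (3–30 mg/kg, n = 10/group). 1 h later, startle to a noise burst measured with and without light, 12 presentations each; FPS taken as the difference. Multifactorial ANOVA with Dunnett post-hoc.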
# Brain = experiment: Drug level in rat brain at 2 mg/kg; format: ADME, organism-based; set-up: dose 2 mg/kg; conditions: in vivo
# How it was run: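 In a fear-potentiated startle run at 0.08–30 mg/kg po, rats were sacrificed immediately after testing. Brains were removed and drug concentration measured by HPLC, reported as mean ± SEM per dose group.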
# [8] = molecular target: Metabotropic glutamate receptor 1 (Homo sapiens, UniProt Q13255); experiment: Inhibition of human mGluR1
# Sequence of Metabotropic glutamate receptor 1 (Q13255 whole entry): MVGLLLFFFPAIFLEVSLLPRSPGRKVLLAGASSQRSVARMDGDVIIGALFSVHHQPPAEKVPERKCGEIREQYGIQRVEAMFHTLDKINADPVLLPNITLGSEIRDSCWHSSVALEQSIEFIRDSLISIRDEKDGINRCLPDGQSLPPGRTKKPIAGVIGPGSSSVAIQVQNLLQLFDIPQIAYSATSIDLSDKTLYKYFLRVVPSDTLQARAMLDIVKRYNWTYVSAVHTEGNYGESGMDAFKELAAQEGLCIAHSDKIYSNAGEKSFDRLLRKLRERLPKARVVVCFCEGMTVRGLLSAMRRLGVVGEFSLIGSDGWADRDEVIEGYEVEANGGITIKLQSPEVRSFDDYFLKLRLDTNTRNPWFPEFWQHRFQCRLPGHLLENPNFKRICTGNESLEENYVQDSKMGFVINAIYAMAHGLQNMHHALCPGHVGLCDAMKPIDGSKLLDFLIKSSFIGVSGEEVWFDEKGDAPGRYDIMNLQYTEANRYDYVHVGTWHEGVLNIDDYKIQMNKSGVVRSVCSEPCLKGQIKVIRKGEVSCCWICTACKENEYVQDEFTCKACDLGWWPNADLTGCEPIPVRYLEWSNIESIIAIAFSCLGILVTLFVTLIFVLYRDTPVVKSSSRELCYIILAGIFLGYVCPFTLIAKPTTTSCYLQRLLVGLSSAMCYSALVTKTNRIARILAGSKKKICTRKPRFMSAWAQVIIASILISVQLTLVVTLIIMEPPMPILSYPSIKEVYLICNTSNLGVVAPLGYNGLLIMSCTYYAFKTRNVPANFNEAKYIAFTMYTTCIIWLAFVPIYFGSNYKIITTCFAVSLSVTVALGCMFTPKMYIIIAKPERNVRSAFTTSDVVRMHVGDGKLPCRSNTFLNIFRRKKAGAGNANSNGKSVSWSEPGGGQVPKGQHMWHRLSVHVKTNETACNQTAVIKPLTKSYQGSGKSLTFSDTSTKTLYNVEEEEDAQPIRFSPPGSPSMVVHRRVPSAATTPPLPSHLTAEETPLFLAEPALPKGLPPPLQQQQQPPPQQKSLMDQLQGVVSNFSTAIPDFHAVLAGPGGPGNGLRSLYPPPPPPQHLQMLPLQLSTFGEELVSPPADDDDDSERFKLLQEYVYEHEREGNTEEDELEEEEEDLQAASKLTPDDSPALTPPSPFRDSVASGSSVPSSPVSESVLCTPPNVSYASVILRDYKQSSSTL
# [9] = molecular target: Metabotropic glutamate receptor 2 (Homo sapiens, UniProt Q14416); experiment: Inhibition of human mGluR2
# [10] = molecular target: Metabotropic glutamate receptor 7 (Homo sapiens, UniProt Q14831); experiment: Inhibition of human mGluR7
# Sequence of Metabotropic glutamate receptor 7 (Q14831 whole entry): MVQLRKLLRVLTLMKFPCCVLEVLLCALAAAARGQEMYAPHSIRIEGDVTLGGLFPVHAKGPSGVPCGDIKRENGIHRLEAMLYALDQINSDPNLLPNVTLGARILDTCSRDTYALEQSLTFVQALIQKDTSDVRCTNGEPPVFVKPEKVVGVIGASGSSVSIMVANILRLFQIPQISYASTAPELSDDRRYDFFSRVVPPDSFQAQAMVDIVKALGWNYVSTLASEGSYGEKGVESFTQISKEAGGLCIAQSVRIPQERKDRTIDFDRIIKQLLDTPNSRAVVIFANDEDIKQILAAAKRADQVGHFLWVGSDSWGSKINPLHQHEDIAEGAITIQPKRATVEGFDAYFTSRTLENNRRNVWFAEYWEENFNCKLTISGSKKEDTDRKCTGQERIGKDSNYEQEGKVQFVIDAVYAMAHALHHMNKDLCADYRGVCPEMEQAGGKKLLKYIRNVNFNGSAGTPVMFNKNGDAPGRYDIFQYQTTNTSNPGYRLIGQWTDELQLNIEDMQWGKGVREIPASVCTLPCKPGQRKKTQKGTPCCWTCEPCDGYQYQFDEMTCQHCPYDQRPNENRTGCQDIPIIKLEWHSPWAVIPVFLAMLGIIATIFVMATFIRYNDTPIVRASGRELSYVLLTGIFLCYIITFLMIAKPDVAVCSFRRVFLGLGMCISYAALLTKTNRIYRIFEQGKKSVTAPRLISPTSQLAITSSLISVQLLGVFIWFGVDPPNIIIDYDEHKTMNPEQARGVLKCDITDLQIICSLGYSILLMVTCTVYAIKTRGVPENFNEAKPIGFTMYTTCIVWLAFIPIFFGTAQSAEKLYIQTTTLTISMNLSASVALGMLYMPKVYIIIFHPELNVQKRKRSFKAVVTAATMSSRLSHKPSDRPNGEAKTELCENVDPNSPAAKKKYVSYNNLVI
# Glutamate NMDA receptor = experiment: Displacement of radioligand from glutamate and glycine binding site of NMDA receptor in rat brain membrane; format: cell membranes
# How it was run: (§1)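 Radioligand displacement in rat brain membranes: AMPA (glutamate site), kainate (glutamate site) and NMDA (glutamate and glycine sites).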
# [11] = Displacement of radioligand from glutamate binding site of AMPA receptor in rat brain membrane; format: cell membranes; how it was run: as §1
# [12] = Displacement of radioligand from glutamate binding site of kinate receptor in rat brain membrane; format: cell membranes; how it was run: as §1
# [13] = Second elimination Half life in Sprague-Dawley rat at 10 umol/kg, iv; format: ADME, organism-based; conditions: in vivo, read-out: beta t1/2 (converted)
# How it was run: (§2)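 Single iv bolus of 10 µmol/kg in Sprague-Dawley rats, n = 3 per group. Plasma concentration-time profile analysed for AUC, clearance, first and second elimination half-lives, MRT and Vss. Brain/plasma AUC ratio also determined.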
# [14] = molecular target: Metabotropic glutamate receptor 5 (Rattus norvegicus, UniProt P31424); experiment: Displacement of [3H]ABP688 from mGluR5 in rat brain cortex; format: tissue-based
# Sequence of Metabotropic glutamate receptor 5 (Rattus norvegicus, UniProt P31424) (P31424 whole entry): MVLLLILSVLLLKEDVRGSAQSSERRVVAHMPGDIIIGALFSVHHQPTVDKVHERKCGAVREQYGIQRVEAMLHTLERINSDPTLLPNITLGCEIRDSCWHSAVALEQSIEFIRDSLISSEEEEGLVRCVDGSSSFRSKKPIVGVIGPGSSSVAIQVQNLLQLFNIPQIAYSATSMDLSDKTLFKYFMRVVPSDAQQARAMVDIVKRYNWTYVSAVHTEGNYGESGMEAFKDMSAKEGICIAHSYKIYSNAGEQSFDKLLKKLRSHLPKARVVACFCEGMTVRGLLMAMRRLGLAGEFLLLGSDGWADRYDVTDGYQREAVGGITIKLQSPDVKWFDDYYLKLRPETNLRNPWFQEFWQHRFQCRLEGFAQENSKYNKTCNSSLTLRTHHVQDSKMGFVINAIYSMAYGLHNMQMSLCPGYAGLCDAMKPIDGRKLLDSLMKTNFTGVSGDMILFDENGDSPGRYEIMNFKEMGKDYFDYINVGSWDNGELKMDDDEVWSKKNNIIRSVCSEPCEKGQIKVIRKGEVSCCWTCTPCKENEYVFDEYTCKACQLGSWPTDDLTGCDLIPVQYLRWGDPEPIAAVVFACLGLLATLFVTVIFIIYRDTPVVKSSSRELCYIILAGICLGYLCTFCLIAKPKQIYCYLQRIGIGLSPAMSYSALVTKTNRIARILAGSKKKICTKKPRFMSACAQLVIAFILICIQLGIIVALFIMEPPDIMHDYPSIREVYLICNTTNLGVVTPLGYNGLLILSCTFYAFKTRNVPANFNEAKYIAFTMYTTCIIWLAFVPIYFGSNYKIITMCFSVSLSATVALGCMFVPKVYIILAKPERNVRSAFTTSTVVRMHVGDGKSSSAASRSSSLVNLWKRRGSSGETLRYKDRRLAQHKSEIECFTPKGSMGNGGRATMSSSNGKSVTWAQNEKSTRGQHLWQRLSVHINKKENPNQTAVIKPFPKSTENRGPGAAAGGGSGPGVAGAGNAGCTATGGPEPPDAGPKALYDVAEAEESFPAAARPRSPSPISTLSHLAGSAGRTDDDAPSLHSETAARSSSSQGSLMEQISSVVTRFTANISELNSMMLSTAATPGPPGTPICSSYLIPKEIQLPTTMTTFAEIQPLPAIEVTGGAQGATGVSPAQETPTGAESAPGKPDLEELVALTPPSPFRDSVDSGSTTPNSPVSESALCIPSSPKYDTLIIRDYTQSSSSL
# [15] = molecular target: T1, Metabotropic glutamate receptor 5; experiment: Displacement of [3H]ABP688 from human recombinant mGluR5 expressed in CHO cells; format: cell-based
# [16] = Cmax in Sprague-Dawley rat at 30 umol/kg, po; format: ADME, organism-based; set-up: dose 30 umol/kg, route oral; conditions: in vivo
# How it was run: (§3)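 Sprague-Dawley rats (n = 3/group) dosed orally once at 30 µmol/kg. Plasma Cmax, Tmax and AUC determined.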
# [17] = Tmax in Sprague-Dawley rat at 30 umol/kg, po; format: ADME, organism-based; conditions: in vivo; how it was run: as §3
# [18] = AUC in Sprague-Dawley rat at 30 umol/kg, po; format: ADME, organism-based; conditions: plasma; how it was run: as §3
# [19] = Oral bioavailability in Sprague-Dawley rat at 30 umol/kg; format: ADME, organism-based; conditions: in vivo; how it was run: as §3
# [20] = Ratio of drug level in brain to plasma in Sprague-Dawley rat at 30 umol/kg, po; format: ADME
# How it was run: (§4)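 Single-dose pharmacokinetic study in Sprague-Dawley rats, n = 3 per group, given one oral or one iv bolus dose. Drug concentrations were followed over time in plasma and brain. The ratio is the brain AUC divided by the plasma AUC.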
# [21] = First elimination Half life in Sprague-Dawley rat at 10 umol/kg, iv; format: ADME, organism-based; conditions: in vivo, read-out: beta t1/2 (converted); how it was run: as §2
# [22] = Mean retention time in Sprague-Dawley rat at 10 umol/kg, iv; format: ADME, organism-based; conditions: in vivo; how it was run: as §2
# [23] = Clearance in Sprague-Dawley rat at 10 umol/kg, iv; format: ADME, organism-based; conditions: in vivo; how it was run: as §2
# [24] = Volume of distribution at steady state in Sprague-Dawley rat at 10 umol/kg, iv; format: ADME, organism-based; conditions: in vivo, read-out: Vdss; how it was run: as §2
# [25] = AUC in Sprague-Dawley rat at 10 umol/kg, iv; format: ADME, organism-based; conditions: plasma; how it was run: as §2
# [26] = Ratio of drug level in brain to plasma in Sprague-Dawley rat at 10 umol/kg, iv; format: ADME; how it was run: as §4
# Mus musculus = experiment: Anxiolytic-like activity in mouse assessed as reduction of stress-induced hyperthermia at 3 to 10 mg/kg, po; format: functional, organism-based
# Rattus norvegicus [27] = experiment: Anxiolytic-like activity in water-deprived rat assessed as increase in electrical shock-stimulated lick at 10 to 30 mg/kg, po administered 1 hr before test by Vogel conflict test; format: functional, organism-based
structure (smiles),measurement,setting,value
CN(c1ccc(Cl)cc1)c1ccc(C(=O)N2CCCCC2)cn1,IC50,[1],> 10000 nM
CC1CCCN(C(=O)c2ccc(Nc3ccc(Cl)cc3)cc2)C1 (configuration not stated),IC50,[1],1600 nM
O=C(c1ccc(Nc2ccccc2Cl)nc1)N1CCCCC1,IC50,[1],> 10000 nM
O=C(c1ccc(Nc2ccc(Cl)cc2)nc1)N1CCCCCC1,IC50,[1],250 nM
Cc1cccc(Nc2ccc(C(=O)N3CCCCC3)cn2)n1,IC50,[1],> 10000 nM
CCC1CCCCN1C(=O)c1cnc(Nc2ccc(C)nc2)c(Cl)c1 (racemic),IC50,[1],110 nM
same,IC50,[2],90 nM
same,solubility,[3],122 µg/mL
same,microsomal CLint,[4],138 µL/min/mg
same,microsomal CLint,[5],220 µL/min/mg
Cc1ccc(Nc2ncc(C(=O)N3CCCC[C@H]3C)cc2Cl)cn1,IC50,[1],240 nM
same,IC50,[2],430 nM
same,solubility,[3],216 µg/mL
same,microsomal CLint,[4],44 µL/min/mg
same,microsomal CLint,[5],73 µL/min/mg
Cc1ccc(Nc2ncc(C(=O)N3CCCC(C)C3)cc2Cl)cn1 (racemic),microsomal CLint,[4],60 µL/min/mg
same,microsomal CLint,[5],38 µL/min/mg
CC1CCCN(C(=O)c2ccc(Nc3ccc(Cl)cc3)nc2)C1 (racemic),IC50,[1],530 nM
O=C(c1ccc(Nc2ccc(Cl)c(Cl)c2)nc1)N1CCCCC1,IC50,[1],> 10000 nM
O=C(c1ccc(Nc2cccc(Cl)c2)nc1)N1CCCCC1,IC50,[1],> 10000 nM
Cc1ccc(Nc2ncc(C(=O)N3CCCC[C@@H]3C)cc2Cl)cn1,IC50,[1],1400 nM
same,solubility,[3],499 µg/mL
same,microsomal CLint,[4],39 µL/min/mg
same,microsomal CLint,[5],68 µL/min/mg
O=C(c1ccc(Nc2ccc(F)cc2)nc1)N1CCCCC1,IC50,[1],2300 nM
CC1CCCN(C(=O)c2ccc(Nc3ccc(Cl)cc3)nn2)C1 (configuration not stated),IC50,[1],720 nM
CC1CCCN(C(=O)c2ccc(Oc3ccc(Cl)cc3)nc2)C1 (configuration not stated),IC50,[1],> 10000 nM
O=C(c1ccc(Nc2ccc(Cl)cn2)nc1)N1CCCCC1,IC50,[1],10000 nM
CCCC1CCCCN1C(=O)c1cnc(Nc2ccc(C)nc2)c(Cl)c1 (racemic),IC50,[1],90 nM
same,IC50,[2],16 nM
same,solubility,[3],< 3 µg/mL
same,microsomal CLint,[4],224 µL/min/mg
same,microsomal CLint,[5],885 µL/min/mg
O=C(c1ccc(Nc2ccccc2)nc1)N1CCCCC1,IC50,[1],10000 nM
O=C(c1ccc(Nc2ccc(Cl)cc2)nc1)N1CCCC1,IC50,[1],5400 nM
O=C(c1ccc(Nc2ccc(Cl)cc2)nc1)N1CCCCCCC1,IC50,[1],2300 nM
Cc1ccc(Nc2ncc(C(=O)N3CCCCC3)cc2Cl)cn1,solubility,[3],150 µg/mL
same,microsomal CLint,[4],33 µL/min/mg
same,microsomal CLint,[5],48 µL/min/mg
O=C(NC1CCCCC1)c1ccc(Nc2ccc(Cl)cc2)nc1,IC50,[1],> 10000 nM
CC1CCCCN1C(=O)c1ccc(Nc2ccc(Cl)cc2)nc1 (racemic),IC50,[1],430 nM
CC1CCCN(C(=O)c2cc(Nc3ccc(Cl)cc3)[nH]n2)C1 (configuration not stated),IC50,[1],> 10000 nM
CCC1CCCN(C(=O)c2cnc(Nc3ccc(C)nc3)c(Cl)c2)C1 (racemic),solubility,[3],15 µg/mL
same,microsomal CLint,[4],171 µL/min/mg
same,microsomal CLint,[5],417 µL/min/mg
CC[C@@H]1CCCCN1C(=O)c1cnc(Nc2ccc(C)nc2)c(Cl)c1,Activity,Rattus norvegicus [6],inactive
same,Activity,Rattus norvegicus [7],Dose-dependent effect
same,Drug uptake,Brain,127 pmol/g
same,IC50,[8],> 10000 nM
same,IC50,[9],> 10000 nM
same,IC50,[10],> 10000 nM
same,IC50,Glutamate NMDA receptor,> 10000 nM
same,IC50,[11],> 10000 nM
same,IC50,[12],> 10000 nM
same,half-life,[13],54 min
same,Ki,[14],30 nM
same,IC50,[1],32 nM
same,IC50,[2],36 nM
same,solubility,[3],58 µg/mL
same,microsomal CLint,[4],89 µL/min/mg
same,microsomal CLint,[5],87 µL/min/mg
same,Ki,[15],38 nM
same,Cmax,[16],1230 nM
same,Tmax,[17],15 min
same,AUC,[18],7.23 µM·h
same,bioavailability,[19],54%
same,Kp,[20],1.3
same,half-life,[21],18 min
same,MRT,[22],54 min
same,clearance,[23],37.2 mL/min/kg
same,Vd,[24],2 L/kg
same,AUC,[25],4.48 µM·h
same,Kp,[26],1.36
same,Activity,Mus musculus,Active
same,Activity,Rattus norvegicus [27],Active
O=C(c1ccc(Nc2ccc(Cl)cc2)nc1)N1CCCCC1,IC50,[1],310 nM
Cc1ccc(Nc2ccc(C(=O)N3CCCCC3)cn2)cn1,IC50,[1],420 nM
CC[C@H]1CCCCN1C(=O)c1cnc(Nc2ccc(C)nc2)c(Cl)c1,IC50,[1],390 nM
same,IC50,[2],360 nM
same,solubility,[3],56 µg/mL
same,microsomal CLint,[4],216 µL/min/mg
same,microsomal CLint,[5],190 µL/min/mg
CCCCC1CCCCN1C(=O)c1cnc(Nc2ccc(C)nc2)c(Cl)c1 (racemic),IC50,[1],136 nM
same,IC50,[2],5 nM
same,solubility,[3],< 3 µg/mL
same,microsomal CLint,[4],227 µL/min/mg
same,microsomal CLint,[5],637 µL/min/mg
CCN(CC)C(=O)c1ccc(Nc2ccc(Cl)cc2)nc1,IC50,[1],460 nM
COc1ccc(Nc2ccc(C(=O)N3CCCCC3)cn2)cc1,IC50,[1],1800 nM
CC1CCCN(C(=O)c2cnc(Nc3ccc(Cl)cc3)c(Cl)c2)C1 (configuration not stated),IC50,[1],95 nM
Cc1ccc(Nc2ccc(C(=O)N3CCCCC3)cn2)cc1,IC50,[1],2300 nM
CC[C@@H]1CCCN(C(=O)c2cnc(Nc3ccc(C)nc3)c(Cl)c2)C1,solubility,[3],95 µg/mL
same,microsomal CLint,[4],322 µL/min/mg
same,microsomal CLint,[5],643 µL/min/mg
O=C(c1cnc(Nc2ccc(Cl)cc2)cn1)N1CCCCC1,IC50,[1],> 10000 nM
CC1CCN(C(=O)c2ccc(Nc3ccc(Cl)cc3)nc2)CC1,IC50,[1],2300 nM
O=C(c1ccc(NC2CCCCC2)nc1)N1CCCCC1,IC50,[1],> 10000 nM
CC[C@H]1CCCN(C(=O)c2cnc(Nc3ccc(C)nc3)c(Cl)c2)C1,solubility,[3],< 3 µg/mL
same,microsomal CLint,[4],174 µL/min/mg
same,microsomal CLint,[5],687 µL/min/mg
COc1cc(C(=O)N2CCCCC2)cnc1Nc1ccc(Cl)cc1,IC50,[1],2100 nM
CC1CCCN(C(=O)c2cnc(Nc3ccc(Cl)cc3)nc2)C1 (configuration not stated),IC50,[1],980 nM
